Here are results for 27 compounds from ChEMBL document CHEMBL4359909, “De novo design approaches targeting an envelope protein pocket to identify small molecules against dengue virus” (Eur J Med Chem, 2019).

In data set [1] the test system is dengue virus type 2. In words: Antiviral activity against DENV-2 infected in human A549 or Mesocricetus auratus BHK21 cells preincubated for 30 mins further incubated for 1 hr followed by replacement of fresh medium containing compounds and measured at 8 hrs post infection by renilla luciferase assay. Format: functional, organism-based. The method, boiled down:
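Reporter DENV-2 carrying Renilla luciferase, MOI 1. Inoculum preincubated 30 min with compound, left on cells 1 h, then replaced by fresh medium containing compound. Luciferase read at 8 h p.i., reflecting entry and translation of incoming genome. EC50 is the concentration giving a two-fold drop in luciferase versus control; mean of at least two independent experiments.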

Data set [2] is described as follows: Cytotoxicity against human A549 cells assessed as reduction in cell viability after 48 hrs by MTT assay. It is filed as cell-based.
The nature of data set [3]: Selectivity index, ratio of CC50 for human A549 or Mesocricetus auratus BHK21 cells to EC50 for antiviral activity against DENV-2 infected in A549or Mesocricetus auratus BHK21 cells. It is filed as toxicity. Conditions: read-out: Ratio CC50/EC50.
A short description of data set [4]: Solubility in simulated gastric fluid at 1 mg incubated for 24 hrs in shaker and measured after 24 hrs by shake-flask method based UV-VIS-NIR spectrophotometric analysis. Format: physicochemical. The method, boiled down: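 Shake-flask method: 1.0 mg compound in 1 mL simulated gastric fluid (pH 1.2), mixed at 1500 rpm at 37 °C for 24 h, then held at 37 °C for 24 h. Filtered at 0.2 µm and read by UV-VIS-NIR spectrophotometry against a calibration curve. Reported as mean ± SD of two independent experiments run in triplicate.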

A short description of data set [5]: Solubility in simulated intestinal fluid at 1 mg incubated for 24 hrs in shaker and measured after 24 hrs by shake-flask method based UV-VIS-NIR spectrophotometric analysis. It is filed as physicochemical. The method, boiled down:
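Shake-flask method: 1.0 mg compound in 1 mL simulated intestinal fluid (pH 6.8), mixed at 1500 rpm at 37 °C for 24 h, then held at 37 °C for 24 h. Filtered at 0.2 µm and read by UV-VIS-NIR spectrophotometry against a calibration curve. Reported as mean ± SD of two independent experiments run in triplicate.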

A short description of data set [6]: Solubility in PBS at 1 mg incubated for 24 hrs in shaker and measured after 24 hrs by shake-flask method based UV-VIS-NIR spectrophotometric analysis. Format: physicochemical. The method, boiled down:
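Shake-flask method: 1.0 mg compound in 1 mL PBS (pH 7.4), mixed at 1500 rpm at 37 °C for 24 h, then held at 37 °C for 24 h. Filtered at 0.2 µm and read by UV-VIS-NIR spectrophotometry against a calibration curve. Reported as mean ± SD of two independent experiments run in triplicate.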

Data set [7] can be described thus: Half life in simulated gastric fluid at 50 uM measured up to 120 mins at pH 1.2 by HPLC-MS analysis. Format: ADME. The method, boiled down: (§1)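 DMSO stock diluted in acetonitrile, added to PBS (pH 7.4), SGF (pH 1.2) or SIF (pH 6.8) at 50 μM final; shaking water bath 37°C, triplicate. Samples at 0–120 min quenched with acetonitrile containing warfarin internal standard, centrifuged, diluted in methanol:water, analysed by HPLC-MS (C18, ESI positive); quantified by peak area ratio to internal standard.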

Data set [8] can be described thus: Half life in simulated intestinal fluid at 50 uM measured up to 120 mins at pH 6.8 by HPLC-MS analysis. Format: ADME. A digest of the protocol: as §1
Data set [9] in a line: Half life in PBS at 50 uM measured up to 120 mins at pH 7.4 by HPLC-MS analysis. It is filed as physicochemical. A digest of the protocol:
as §1

Data set [10] in a line: Half life in mouse plasma at 50 uM measured up to 120 mins by HPLC-MS analysis. Format: ADME, cell-free. A digest of the protocol: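 Mouse plasma diluted to 80% with PBS, preheated; compound added at 50 μM final from DMSO stock; 37°C shaking, triplicate. Samples at 0–120 min deproteinized with cold acetonitrile plus warfarin internal standard, centrifuged at 4°C, supernatant diluted in methanol:water, HPLC-MS; peak area ratio to internal standard. Enalapril positive control.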

The subject of data set [11] is A549. In words: Cytotoxicity against human A549 cells at 50 uM after 48 hrs by MTT assay. Format: cell-based. Conditions: a549, 48 h. (Formazan colour is commonly taken as a measure of viable cells.)
Data set [12] relates to Dengue virus. Briefly: Antiviral activity in DENV infected in cells assessed as reduction in intracellular viral RNA level after 48 hrs by RT-PCR analysis.

≈ marks a conversion by molar mass, not a printed value. Calls of active or inactive are those of the source. The calls are words filed in the database; no cut-off is given here.

The EC50 is the concentration needed to bring the measured effect to its halfway point. Lower therefore signals a more potent agent. For orientation: CC50 means the concentration at which the toxic effect on the cells reaches its halfway point. Compound `c1ccc(-c2ccc(Nc3ccnc(NCCN4CCOCC4)n3)cc2)cc1` gave an EC50 in data set [1] of 8.6 µM. Further, the CC50 at 48 h in data set [2] worked out at 59 µM. Besides, in [3], the selectivity ratio was 7.

`Clc1ccc(Nc2ccnc(NCc3cccnc3)n2)cc1`: in [1], a half-maximal effect (EC50) was put at 24 µM.

In the case of `Cc1ccc(-c2ccc(Nc3ccnc(NCCN4CCOCC4)n3)cc2)cc1`, in [1], the EC50 was 1.8 µM. Besides, the CC50 at 48 h in data set [2] turned out to be 10.2 µM. Moreover, the selectivity ratio in data set [3] was determined as 5.

In the case of `CC1(C)CC(Nc2nccc(NCc3ccc(F)cc3)n2)CC(C)(C)N1`, the EC50 in [1] amounted to 1.98 µM. In addition, the CC50 at 48 h in data set [2] stood at 12.8 µM. Further, the selectivity ratio in data set [3] was 7.

In data set [1], `CN1CCN(c2nccc(Nc3ccc(-c4ccc(Cl)cc4)cc3)n2)CC1` had an EC50 of 3.3 µM. For the same compound, in data set [2], the cytotoxic concentration (CC50) at 48 h came out at 23.5 µM. For the same compound, in data set [3], the selectivity ratio came to 5.

In data set [1], `Clc1ccc(CNc2ccnc(NCc3cccnc3)n2)cc1` returned an EC50 of 23.7 µM.

Take `OCCN1CCN(c2nccc(Nc3ccc(-c4ccccc4)cc3)n2)CC1`: the EC50 in [1] was 19.9 µM.

In turn, `OCCN1CCN(c2nccc(Nc3ccc(Cl)cc3)n2)CC1` came in with a concentration giving a half-maximal response (EC50) in [1] of 24 µM.

The compound `CN1CCN(c2nccc(Nc3ccc(-c4cccc(Cl)c4)cc3)n2)CC1` yielded an EC50 in data set [1] of 2.9 µM. In data set [2], the CC50 at 48 h turned out to be 15.3 µM. In addition, in [3], the selectivity ratio worked out at 5.

As usually defined, the solubility (thermodynamic) is the concentration in solution at equilibrium with solid. Broadly, the half-life is the time in which the quantity being followed falls by half. Low readings indicate rapid decline, high ones slow decline. Turning to `CC1(C)CC(Nc2nccc(Nc3ccc(-c4ccccc4)cc3)n2)CC(C)(C)N1`, the results for the thermodynamic solubility at 24 h in [4], in [5] and in [6] were 76 µg/mL (≈ 189 µM), 580 µg/mL (≈ 1440 µM) and 93 µg/mL (≈ 232 µM), respectively. The half-life at 50 µM in data set [7], in data set [8], in data set [9] and in [10] was above 2 h each time.

On to `Clc1cccc(-c2ccc(Nc3ccnc(NCc4cccnc4)n3)cc2)c1`, for which the response in data set [1] was half-maximal at 3.4 µM (EC50). Further, the CC50 at 48 h in data set [2] is 18.5 µM. In [3], the selectivity ratio came to 5.

In data set [1], `COc1ccc(CNc2ccnc(NC3CC(C)(C)NC(C)(C)C3)n2)cc1` showed an EC50 of 12.5 µM. For the same compound, in data set [2], the CC50 at 48 h was found to be 18.3 µM. Besides, in data set [3], the selectivity ratio is 2.

On to `Cc1ccc(-c2ccc(Nc3ccnc(NC4CC(C)(C)NC(C)(C)C4)n3)cc2)cc1`, for which a half-maximal response in data set [1] (EC50) required 1.51 µM. Further, the CC50 at 48 h in [2] was 12 µM. For the same compound, the selectivity ratio in data set [3] was 8.

Consider `Cc1ccc(Nc2ccnc(NCCN3CCOCC3)n2)cc1`, for which it took 21.3 µM to reach a half-maximal effect in data set [1] (EC50). Besides, in data set [2], the CC50 at 48 h is above 50 µM. The selectivity ratio in data set [3] was above 2.

For the compound `c1ccc(-c2ccc(Nc3ccnc(NCCN4CCCCC4)n3)cc2)cc1`, the thermodynamic solubility at 24 h in data set [4] was 506 µg/mL (≈ 1350 µM); in data set [5], 324 µg/mL (≈ 867 µM); in [6], 32 µg/mL (≈ 85.7 µM). The half-life at 50 µM in [7], in data set [8], in data set [9] and in data set [10] was above 2 h throughout.

For `Clc1ccc(Nc2ccnc(NCCN3CCOCC3)n2)cc1`, in data set [1], the EC50 came out at 23.6 µM. Besides, the CC50 at 48 h in [2] came to 89.6 µM. In addition, the selectivity ratio in [3] worked out at 4. Besides, the Activity result in [11] was “Non-Toxic”.

Regarding `Clc1ccc(-c2ccc(Nc3ccnc(NCc4cccnc4)n3)cc2)cc1`, the EC50 in [1] was determined as 4.1 µM. Moreover, the CC50 at 48 h in [2] worked out at 25.7 µM. Further, in data set [3], the selectivity ratio turned out to be 6.

In turn, `c1ccc(-c2ccc(Nc3ccnc(OCCN4CCOCC4)n3)cc2)cc1` returned an EC50 in data set [1] of 39.7 µM.

In turn, `CC1(C)CC(Nc2nccc(Nc3ccc(-c4cccc(Cl)c4)cc3)n2)CC(C)(C)N1` registered an EC50 in [1] of 0.54 µM. In addition, the CC50 at 48 h in data set [2] is 5.1 µM. Moreover, in data set [3], the selectivity ratio turned out to be 10. In addition, the outcome in [12] was Active.

In [1], `CC1(C)CC(Nc2nccc(Nc3ccc(Cl)cc3)n2)CC(C)(C)N1` gave an EC50 of 1.9 µM. Further, the CC50 at 48 h in data set [2] amounted to 18.6 µM. Also, the selectivity ratio in [3] amounted to 10.

As for `Clc1ccc(/C=N/Nc2ccnc(NCCN3CCOCC3)n2)c(Cl)c1`, the EC50 in [1] is 10.6 µM. In data set [2], the CC50 at 48 h was determined as 76.5 µM. The selectivity ratio in data set [3] turned out to be 8.

`CC1(C)CC(Nc2nccc(NCc3ccc(Cl)cc3)n2)CC(C)(C)N1` showed an EC50 in data set [1] of 1.8 µM. Besides, in [2], the half-maximal cytotoxic concentration (CC50) at 48 h stood at 21.1 µM. In addition, in data set [3], the selectivity ratio came out at 12.

Consider `O=C(Nc1ccnc(NCCN2CCOCC2)n1)c1ccc(-c2ccccn2)s1`, for which the EC50 in data set [1] was determined as 3.3 µM. The CC50 at 48 h in [2] was found to be 10.5 µM. In addition, the selectivity ratio in [3] turned out to be 4.

For the compound `Cc1ccc(-c2ccc(Nc3ccnc(N4CCN(C)CC4)n3)cc2)cc1`, the EC50 in data set [1] turned out to be 4.9 µM. Besides, the CC50 at 48 h in data set [2] stood at 27.7 µM. The selectivity ratio in data set [3] worked out at 6.

`Cc1ccc(CNc2ccnc(NC3CC(C)(C)NC(C)(C)C3)n2)cc1` registered an EC50 in data set [1] of 4.9 µM. For the same compound, the CC50 at 48 h in data set [2] was found to be 15.2 µM. Besides, the selectivity ratio in [3] was found to be 3.

Regarding `Clc1ccc(-c2ccc(Nc3ccnc(NCCN4CCCCC4)n3)cc2)cc1`, the response in data set [1] was half-maximal at 1.1 µM (EC50). Further, the 50% cytotoxic concentration (CC50) at 48 h in [2] is 14.3 µM. Besides, the selectivity ratio in data set [3] was found to be 13.

As for `CC1(C)CC(Nc2nccc(Nc3ccc(-c4ccc(Cl)cc4)cc3)n2)CC(C)(C)N1`, the EC50 in data set [1] came out at 0.18 µM. Besides, the CC50 at 48 h in [2] is 9.8 µM. The selectivity ratio in data set [3] worked out at 54. Moreover, the result in data set [12] was Active.
